One may read the MIC as the lowest concentration that inhibits growth of the organism.

Molecules are shown by their SMILES. ≈ marks a conversion by molar mass, not a printed value.

The assay concerns Staphylococcus aureus. In words: Antimicrobial activity against Staphylococcus aureus ATCC 35556 by M7-A7 method. The class given is functional. The procedure, abridged: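 Planktonic MIC by CLSI M7-A7 broth microdilution. Twofold compound dilutions made in DMSO at 50× final concentration and added to plates before inoculation; 2% DMSO final.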

Take `O=C(N[C@H](CO)[C@H](O)c1ccc([N+](=O)[O-])cc1)C(Cl)Cl` [CHLORAMPHENICOL]: the MIC stood at 1 µg/mL (≈ 3.09 µM).

The record behind these values is ChEMBL document CHEMBL1649230, “Aryl rhodanines specifically inhibit staphylococcal and enterococcal biofilm formation” (Antimicrob Agents Chemother, 2009).
